Assay results from different studies.
Compare with care: the assays were run in different laboratories.
Target: Serine/threonine-protein kinase D3 (PRKD3, Homo sapiens, UniProt O94806)
One construct used (O94806 1-890): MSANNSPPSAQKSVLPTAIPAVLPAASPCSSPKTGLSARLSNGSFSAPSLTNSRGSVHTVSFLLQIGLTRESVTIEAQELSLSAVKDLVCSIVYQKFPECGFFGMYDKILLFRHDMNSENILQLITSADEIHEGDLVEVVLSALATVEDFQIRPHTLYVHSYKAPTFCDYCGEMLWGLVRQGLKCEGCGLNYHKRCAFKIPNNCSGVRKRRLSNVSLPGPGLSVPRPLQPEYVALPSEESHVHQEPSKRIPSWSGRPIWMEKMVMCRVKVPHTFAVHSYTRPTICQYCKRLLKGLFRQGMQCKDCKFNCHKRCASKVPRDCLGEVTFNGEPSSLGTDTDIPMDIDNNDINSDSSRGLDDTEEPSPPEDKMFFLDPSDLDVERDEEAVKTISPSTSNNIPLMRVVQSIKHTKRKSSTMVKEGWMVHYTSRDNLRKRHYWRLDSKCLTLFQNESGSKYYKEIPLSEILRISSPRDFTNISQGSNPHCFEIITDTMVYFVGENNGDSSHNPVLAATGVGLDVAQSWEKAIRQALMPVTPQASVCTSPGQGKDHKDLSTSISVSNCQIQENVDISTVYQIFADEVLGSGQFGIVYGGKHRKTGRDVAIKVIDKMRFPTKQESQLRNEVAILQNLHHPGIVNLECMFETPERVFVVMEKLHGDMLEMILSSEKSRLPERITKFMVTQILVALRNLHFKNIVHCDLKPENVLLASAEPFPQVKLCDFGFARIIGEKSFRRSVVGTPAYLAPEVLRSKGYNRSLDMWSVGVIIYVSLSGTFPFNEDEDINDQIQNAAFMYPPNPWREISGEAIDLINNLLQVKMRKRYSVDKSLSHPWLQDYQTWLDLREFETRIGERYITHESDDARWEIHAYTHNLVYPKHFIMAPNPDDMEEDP

`COc1cccc2c(NCc3ccccc3)nc(-n3c(N)nc4ccccc43)nc12` has an inhibition of -8.9% (target engagement in cells; inhibitor; chemoproteomics; 20 mM).
The ΔTm of `N#CC1c2c([nH]c3c(Cl)c(Cl)ccc23)C(=O)NC12CCCCC2` (racemic) is reported as 0.9 °C (thermal stability; DSF; 10 µM).
With `CC(C)(C)c1nc2c(s1)c1nc(N)ncc1c1ccc(NS(=O)(=O)c3c(F)cccc3F)c(F)c12` the remaining activity was 98% (enzyme activity; inhibitor; radiometric; 1 µM).
`Nc1ncnc2occ(-c3ccc(NC(=O)Nc4cc(C(F)(F)F)ccc4F)cc3)c12` gave a remaining signal of 42% (cell-free assay; inhibitor; 20 µM).
With `COc1cc2ncnc(Nc3ccc(F)c(Cl)c3)c2cc1OCCCN1CCOCC1` the remaining signal was 76.3% (cell-free assay; 0.5 µM).
The activity vs control of `Cc1ccc(C(=O)NCc2ccsc2)cc1C#Cc1cn(C(C)C)c2ncnc(N)c12` is reported as 101% (enzyme activity; inhibitor; 1 µM).
With `COc1cc2ncnc(Nc3ccc(Oc4ccccc4)cc3C)c2cc1OC` the inhibition was 10% (enzyme activity; inhibitor; 1 µM).
`Cc1ccc(C(=O)Nc2ccc(CN3CCN(C)CC3)c(C(F)(F)F)c2)cc1C#Cc1cnc2cccnn12` has a remaining activity of 100% (enzyme activity; inhibitor; 23.5 nM).
For `CCCCN(CCCC)C(=O)CN1C[C@@H](c2cc(OC)c3c(c2)OCO3)[C@H](C(=O)O)[C@H]1CC(C)(C)CCC`, the remaining binding was 100% (cell-free assay; competition with immobilised ligand; 1 µM).
The remaining signal of `COc1cc2c(Nc3ccc(Br)cc3F)ncnc2cc1OCC1CCN(C)CC1` is reported as 91.7% (cell-free assay; 0.5 µM).
The remaining binding of `CSc1cccnc1N1CCN(Cc2nc3ccccc3[nH]2)CC1` is reported as 100% (cell-free assay; competition with immobilised ligand; 1 µM).
`CN1CC(Oc2cnc(C#N)cc2-c2ccn3nc(NC(=O)C4CC4)cc3c2)C1` gave an inhibition of -13% (enzyme activity; inhibitor; 1 µM).
With `O=C(Nc1cnn(-c2csc(C(=O)NC3COC3)c2)c1)Nc1c(F)cccc1Cl` the remaining activity was 105% (enzyme activity; inhibitor; 5 µM).
For `Cc1nc(N2CC[C@@H](O)C2)ncc1-c1cc(C(F)(F)F)cc2[nH]ncc12`, the remaining binding was 100% (binding; competition with immobilised ligand; 1 µM).
With `Cn1c2c(c3ccc(Cl)c(Cl)c31)C(C#N)C(C)(C)NC2=O` (centres unmarked) the ΔTm was 1.9 °C (thermal stability; DSF; 10 µM).
`CC(C)(O)c1cncc(-c2nc3ccc(F)cc3n2C2CC2)c1` has a remaining binding of 100% (cell-free assay; competition with immobilised ligand; 1 µM).
`CNc1cccc2cc(C(=O)Nc3ccc(C(=O)O)cc3)c(=O)[nH]c12` gave an inhibition of -1% (enzyme activity; inhibitor; 10 µM).
With `CO[C@@H](C)c1c(Nc2ccc([C@@H](N(C)C(=O)C3CCS(=O)(=O)CC3)C(F)(F)F)cc2)cnc2cc(Cl)nn12` the remaining binding was 93% (cell-free assay; competition with immobilised ligand; 1 µM).
`N#CCCc1ccc2c(c1)-c1[nH]c3ccc([N+](=O)[O-])cc3c1CC(=O)N2` has a remaining signal of 84% (cell-free assay; 0.5 µM).
For `O=C(NCc1ncc(C(F)(F)F)cc1Cl)c1ccc2c(c1)C1(CCS(=O)(=O)CC1)[C@H](C1CC1)N2S(=O)(=O)c1ccc(F)cc1`, the remaining binding was 100% (cell-free assay; competition with immobilised ligand; 1 µM).
For `CC1(C)NC(=O)c2[nH]c3c(Cl)c(Cl)ccc3c2C1C#N` (centres unmarked), the ΔTm was 0.8 °C (thermal stability; DSF; 10 µM).
With `CC(C)CC(=O)N1CCc2nc(-c3ccc(Br)cc3)nc(N(C)Cc3ccccc3)c2C1` the remaining binding was 100% (cell-free assay; competition with immobilised ligand; 0.1 µM).
`CCN1CCN(Cc2ccc(NC(=O)c3ccc(C)c(Oc4ccnc5[nH]ccc45)c3)cc2C(F)(F)F)CC1` gave an inhibition of -12.7% (target engagement in cells; inhibitor; chemoproteomics; Huh-7; 1 µM).
